Assay results published in article PMC6469399 (Chemistry (Weinheim an der Bergstrasse, Germany), 2019).

Key:
WT-CFTR [1] = target: T1, WT-CFTR (Homo sapiens, UniProt P13569); experiment: Ussing chamber potentiation assay, WT CFBE41o- monolayers; format: cell-based
G551D-CFTR [2] = target: T2, G551D-CFTR (Homo sapiens, UniProt P13569, G551D); experiment: Ussing chamber potentiation assay, G551D CFBE41o- monolayers; format: cell-based
[3] = Metabolic stability in human hepatic microsomes; format: in vitro ADME
F508del-CFTR [4] = target: T3, F508del-CFTR (Homo sapiens, UniProt P13569, DEL508-508); format: cell-based
G551D-CFTR [5] = target: T2, G551D-CFTR; experiment: Ussing chamber potentiation assay, Fischer Rat Thyroid; format: cell-based
WT-CFTR [6] = target: T1, WT-CFTR; experiment: Patch clamp analysis, macroscopic currents in excised inside-out patch; format: biochemical
F508del-CFTR [7] = target: T3, F508del-CFTR; experiment: TECC; format: cell-based; details: F508del CFBE41o- cells; % activity of the 3 μM VX-809 response
Procedure, shortened: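 F508del CFBE41o- monolayers were pre-incubated 24 h with a range of test-compound concentrations, with DMSO as vehicle and 3 μM VX-809 as positive control in every experiment. Equivalent current (ΔIeq) was recorded as AUC after forskolin (10 μM) + VX-770 (1 μM) stimulation, then CFTRinh-172 (20 μM) inhibition. Response is expressed as % of VX-809 response; n = 3–5; two-way ANOVA with Tukey test versus vehicle.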

| SMILES | EC50 (WT-CFTR [1]) [nM] | Maximal Response WT CFBE (WT-CFTR [1]; WT CFBE41o-, % activity of the VX-770 response, Inactive = no statistically significant response above DMSO vehicle) [%] | EC50 (G551D-CFTR [2]) [nM] | Maximal Response G551D CFBE (G551D-CFTR [2]; G551D CFBE41o-, % activity of the VX-770 response, Inactive = no statistically significant response above DMSO vehicle) [%] | CLHEP, predicted hepatic clearance, human ([3]; calculated from CLINT, human) [mL min^−1 kg ^−1] | CLINT, intrinsic clearance in human hepatic microsomes ([3]; human hepatic microsomes) [mL min^−1 kg ^−1] | EC50 (F508del-CFTR [4]) [nM] | EC50 (G551D-CFTR [5]) [nM] | Maximal Response G551D FRT (G551D-CFTR [5]; G551D FRT cells, % activity of the VX-770 response, Inactive = no statistically significant response above DMSO vehicle) [%] | EC50 (WT-CFTR [6]) [nM] | increase of current at lowest dose tested (WT-CFTR [6]; WT-CFTR patch clamp, 0.2 nM) | Maximal Response (F508del-CFTR [7]) [%] |
| --- | --- | --- | --- | --- | --- | --- | --- | --- | --- | --- | --- | --- |
| CC(C)(C)c1cc(C(C)(C)C)c(NC(=O)c2c[nH]c3ccccc3c2=O)cc1O [VX-770, Ivacaftor] | 36.5 ± 21.3 | 100.0 | 77.7 ± 27.2 | 100.0 | 14.4 | 45.6 | 1890 ± 1390 | 428 ± 167 | 100.0 | 1.3 ± 0.3 | ~ 12% | – |
| COc1ccc(C2(C(=O)Nc3ccc(C)c(-c4cccc(C(=O)O)c4)n3)CC2)cc1 [compound 33] | – | – | – | – | – | – | – | – | – | – | – | 49.9 |
